Experimental data from the M2OR odorant receptor database.

Experiments:
Details in all cases: stereoisomer not certain
[1] = molecular target: T1, OR1F12P (Homo sapiens) (UniProt Q8NHA8)
T1 sequence (whole entry): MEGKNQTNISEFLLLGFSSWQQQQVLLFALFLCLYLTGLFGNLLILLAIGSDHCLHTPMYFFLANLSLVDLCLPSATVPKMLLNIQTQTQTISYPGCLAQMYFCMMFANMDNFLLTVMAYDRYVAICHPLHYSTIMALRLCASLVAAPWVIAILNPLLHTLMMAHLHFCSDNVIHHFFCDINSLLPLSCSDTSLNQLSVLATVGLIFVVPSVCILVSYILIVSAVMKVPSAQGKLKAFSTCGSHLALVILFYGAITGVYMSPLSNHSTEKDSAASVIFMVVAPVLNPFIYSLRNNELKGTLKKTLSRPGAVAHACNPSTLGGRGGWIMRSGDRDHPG
Summary of the method: (§1)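 Each entry records the cell line, G-protein, co-transfected protein and tags used. Methods varied with the source, often transient luciferase assays in mammalian cell lines. A receptor–molecule pair is called responsive (active) if the original authors judged its signal statistically different from baseline and non-responsive (inactive) otherwise.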

[2] = molecular target: T2, OR1G1 (Homo sapiens) (UniProt P47890)
T2 sequence (whole entry): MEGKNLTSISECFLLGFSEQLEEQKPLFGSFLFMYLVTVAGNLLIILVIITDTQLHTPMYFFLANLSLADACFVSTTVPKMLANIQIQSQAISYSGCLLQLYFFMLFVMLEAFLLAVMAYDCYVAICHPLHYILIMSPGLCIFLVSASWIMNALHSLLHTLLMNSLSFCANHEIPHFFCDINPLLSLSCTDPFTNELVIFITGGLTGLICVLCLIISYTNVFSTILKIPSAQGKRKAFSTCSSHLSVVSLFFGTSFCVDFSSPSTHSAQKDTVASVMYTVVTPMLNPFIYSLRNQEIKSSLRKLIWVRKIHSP
Summary of the method: as §1

[3] = molecular target: T3, OR1I1 (Homo sapiens) (UniProt O60431)
T3 sequence (whole entry): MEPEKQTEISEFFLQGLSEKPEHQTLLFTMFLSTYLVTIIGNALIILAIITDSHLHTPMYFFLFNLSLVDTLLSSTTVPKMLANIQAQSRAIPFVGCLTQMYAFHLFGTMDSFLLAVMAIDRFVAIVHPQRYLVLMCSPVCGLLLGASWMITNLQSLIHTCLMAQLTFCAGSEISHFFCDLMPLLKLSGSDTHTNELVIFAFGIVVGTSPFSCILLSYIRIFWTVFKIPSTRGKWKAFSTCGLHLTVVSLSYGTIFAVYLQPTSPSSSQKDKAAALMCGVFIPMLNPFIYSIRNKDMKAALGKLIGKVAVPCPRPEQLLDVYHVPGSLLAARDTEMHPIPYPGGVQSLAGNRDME
Summary of the method: as §1

[4] = molecular target: T4, OR1J1 (Homo sapiens) (UniProt Q8NGS3)
T4 sequence (whole entry): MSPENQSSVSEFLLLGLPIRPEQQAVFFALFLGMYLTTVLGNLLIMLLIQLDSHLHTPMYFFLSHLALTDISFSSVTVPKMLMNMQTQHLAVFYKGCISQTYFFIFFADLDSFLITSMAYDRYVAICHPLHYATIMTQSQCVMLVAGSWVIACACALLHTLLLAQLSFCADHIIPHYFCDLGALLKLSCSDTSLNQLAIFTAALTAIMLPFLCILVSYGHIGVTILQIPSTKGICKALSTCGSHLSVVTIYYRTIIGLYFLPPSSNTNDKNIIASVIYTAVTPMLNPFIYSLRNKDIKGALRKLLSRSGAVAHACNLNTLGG
Summary of the method: as §1

[5] = molecular target: T5, OR1J2 (Homo sapiens) (UniProt Q8NGS2)
T5 sequence (whole entry): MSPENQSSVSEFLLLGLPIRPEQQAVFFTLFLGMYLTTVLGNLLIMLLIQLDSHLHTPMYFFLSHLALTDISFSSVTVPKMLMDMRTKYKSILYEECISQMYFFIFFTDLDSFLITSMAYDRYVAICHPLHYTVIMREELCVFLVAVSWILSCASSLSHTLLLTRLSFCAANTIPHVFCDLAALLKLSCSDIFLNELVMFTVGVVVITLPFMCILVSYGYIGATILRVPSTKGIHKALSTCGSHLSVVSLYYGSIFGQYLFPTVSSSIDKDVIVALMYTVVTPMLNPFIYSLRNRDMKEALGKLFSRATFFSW
Summary of the method: as §1

[6] = molecular target: T6, OR1J4 (Homo sapiens) (UniProt Q8NGS1)
T6 sequence (whole entry): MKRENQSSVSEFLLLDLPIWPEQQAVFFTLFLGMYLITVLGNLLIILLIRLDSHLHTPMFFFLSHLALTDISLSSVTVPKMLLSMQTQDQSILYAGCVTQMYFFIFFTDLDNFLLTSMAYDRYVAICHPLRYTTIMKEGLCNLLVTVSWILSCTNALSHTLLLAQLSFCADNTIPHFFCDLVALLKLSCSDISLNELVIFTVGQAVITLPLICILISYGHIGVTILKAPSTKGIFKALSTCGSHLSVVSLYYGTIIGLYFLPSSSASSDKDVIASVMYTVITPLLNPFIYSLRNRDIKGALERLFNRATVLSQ
Summary of the method: as §1

[7] = molecular target: T7, OR1K1 (Homo sapiens) (UniProt Q8NGR3)
T7 sequence (whole entry): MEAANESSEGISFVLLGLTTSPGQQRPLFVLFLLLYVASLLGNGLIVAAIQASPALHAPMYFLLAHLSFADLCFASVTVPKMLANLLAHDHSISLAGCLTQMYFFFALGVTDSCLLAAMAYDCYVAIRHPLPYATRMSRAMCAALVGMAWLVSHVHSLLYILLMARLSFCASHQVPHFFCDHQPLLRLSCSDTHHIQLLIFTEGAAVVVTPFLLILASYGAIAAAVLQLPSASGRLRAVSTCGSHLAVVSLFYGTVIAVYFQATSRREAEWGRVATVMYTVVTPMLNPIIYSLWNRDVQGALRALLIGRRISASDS
Summary of the method: as §1

[8] = molecular target: T8, OR1L1 (Homo sapiens) (UniProt Q8NH94)
T8 sequence (whole entry): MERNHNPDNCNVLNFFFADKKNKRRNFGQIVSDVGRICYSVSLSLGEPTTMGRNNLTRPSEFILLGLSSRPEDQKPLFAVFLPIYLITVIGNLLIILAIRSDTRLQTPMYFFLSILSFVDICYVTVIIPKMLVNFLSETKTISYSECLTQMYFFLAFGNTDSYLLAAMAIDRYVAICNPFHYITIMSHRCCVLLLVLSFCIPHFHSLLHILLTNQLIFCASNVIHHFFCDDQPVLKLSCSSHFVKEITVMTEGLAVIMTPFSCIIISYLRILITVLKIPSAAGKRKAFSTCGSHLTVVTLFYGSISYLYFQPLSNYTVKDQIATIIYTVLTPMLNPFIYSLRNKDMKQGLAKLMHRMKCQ
Summary of the method: as §1

[9] = molecular target: T9, OR1L3 (Homo sapiens) (UniProt Q8NH93)
T9 sequence (whole entry): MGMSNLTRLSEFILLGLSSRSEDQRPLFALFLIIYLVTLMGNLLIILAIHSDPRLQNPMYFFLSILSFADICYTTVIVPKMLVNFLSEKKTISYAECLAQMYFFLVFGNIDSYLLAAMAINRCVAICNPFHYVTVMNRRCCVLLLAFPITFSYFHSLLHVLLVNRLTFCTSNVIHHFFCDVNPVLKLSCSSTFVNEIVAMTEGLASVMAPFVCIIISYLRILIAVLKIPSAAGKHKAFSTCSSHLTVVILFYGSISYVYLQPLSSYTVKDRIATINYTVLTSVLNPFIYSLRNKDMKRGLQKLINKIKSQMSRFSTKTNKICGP
Summary of the method: as §1

[10] = molecular target: T10, OR1L4 (Homo sapiens) (UniProt Q8NGR5)
T10 sequence (whole entry): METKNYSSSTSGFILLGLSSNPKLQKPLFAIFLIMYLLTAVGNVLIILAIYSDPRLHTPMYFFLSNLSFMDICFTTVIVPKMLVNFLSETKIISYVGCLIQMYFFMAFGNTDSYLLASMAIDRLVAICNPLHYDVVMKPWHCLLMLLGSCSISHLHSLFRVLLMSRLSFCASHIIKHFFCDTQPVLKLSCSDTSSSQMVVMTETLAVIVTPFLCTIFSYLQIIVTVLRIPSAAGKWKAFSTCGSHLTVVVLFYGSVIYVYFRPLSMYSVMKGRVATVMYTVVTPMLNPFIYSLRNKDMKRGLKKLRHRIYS
Summary of the method: as §1

[11] = molecular target: T11, OR1L6 (Homo sapiens) (UniProt Q8NGR2)
T11 sequence (whole entry): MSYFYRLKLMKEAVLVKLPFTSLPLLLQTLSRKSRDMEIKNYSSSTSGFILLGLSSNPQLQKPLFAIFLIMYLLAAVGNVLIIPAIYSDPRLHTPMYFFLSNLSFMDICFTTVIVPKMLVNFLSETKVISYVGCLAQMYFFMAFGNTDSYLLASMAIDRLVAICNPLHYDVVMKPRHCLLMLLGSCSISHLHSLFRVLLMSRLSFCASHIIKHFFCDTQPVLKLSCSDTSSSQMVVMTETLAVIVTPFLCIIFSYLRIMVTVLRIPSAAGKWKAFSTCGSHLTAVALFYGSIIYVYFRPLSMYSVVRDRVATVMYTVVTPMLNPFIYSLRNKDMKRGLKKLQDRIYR
Summary of the method: as §1

[12] = molecular target: T12, OR1L8 (Homo sapiens) (UniProt Q8NGR8)
T12 sequence (whole entry): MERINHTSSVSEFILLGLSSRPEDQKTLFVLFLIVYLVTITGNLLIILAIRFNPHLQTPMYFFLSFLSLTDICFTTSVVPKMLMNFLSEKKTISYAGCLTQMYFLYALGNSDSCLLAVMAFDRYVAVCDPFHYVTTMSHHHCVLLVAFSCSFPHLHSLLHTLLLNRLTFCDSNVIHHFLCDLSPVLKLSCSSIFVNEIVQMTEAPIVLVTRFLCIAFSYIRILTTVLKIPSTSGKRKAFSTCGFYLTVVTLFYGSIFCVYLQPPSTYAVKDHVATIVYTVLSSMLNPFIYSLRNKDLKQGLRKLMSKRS
Summary of the method: as §1

[13] = molecular target: T13, OR1M1 (Homo sapiens) (UniProt Q8NGA1)
T13 sequence (whole entry): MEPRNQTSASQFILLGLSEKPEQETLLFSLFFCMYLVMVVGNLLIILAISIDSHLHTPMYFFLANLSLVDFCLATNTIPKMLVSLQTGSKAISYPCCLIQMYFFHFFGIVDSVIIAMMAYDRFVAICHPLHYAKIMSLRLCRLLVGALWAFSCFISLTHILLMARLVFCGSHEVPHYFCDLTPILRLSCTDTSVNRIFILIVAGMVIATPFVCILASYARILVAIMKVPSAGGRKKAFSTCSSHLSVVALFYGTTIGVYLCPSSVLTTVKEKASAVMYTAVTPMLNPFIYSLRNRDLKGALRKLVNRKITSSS
Summary of the method: as §1

[14] = molecular target: T14, OR1N1 (Homo sapiens) (UniProt Q8NGS0)
T14 sequence (whole entry): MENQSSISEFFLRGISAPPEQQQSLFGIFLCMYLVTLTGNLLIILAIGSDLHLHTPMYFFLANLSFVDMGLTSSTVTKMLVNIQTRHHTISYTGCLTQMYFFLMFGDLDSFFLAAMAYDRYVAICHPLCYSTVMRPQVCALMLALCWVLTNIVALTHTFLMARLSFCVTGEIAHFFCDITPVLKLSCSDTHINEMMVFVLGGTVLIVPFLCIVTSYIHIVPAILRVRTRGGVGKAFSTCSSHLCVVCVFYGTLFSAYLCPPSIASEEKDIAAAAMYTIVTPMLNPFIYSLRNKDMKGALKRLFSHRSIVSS
Summary of the method: as §1

Measured: odorant receptor agonist call

CCCCCC(=O)C(C)C(C)=O (centres undefined)
inactive: all assays above
